FAS TE block = inhibitors of human fatty acid synthase thioesterase domain | P49327 | 360,000 compounds, 0.67% hits | recombinant FAS-TE, OMFH fluorogenic substrate, fluorescence endpoint | inhibition, % at 15 µM;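 active means compounds whose normalised, plate-corrected inhibition of enzyme fluorescence in the single-dose primary screen is 50% or more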
Runt-SMMHC FRET = blocks binding of human RUNX1 Runt domain to CBFb-SMMHC; Cerulean-Runt/Venus-CBFb-SMMHC FRET ratio 530/480, 1 h; 220,000 compounds, 0.74% hits; Q01196+Q13951; AID 1434; inhibition, % at 20 µM;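 active means mean inhibition across duplicate retests at 20 µM reaching about 50%, limit read from the data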;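 further: inhibitors lower the FRET ratio by blocking Runt binding to CBFb-SMMHC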
RanGTP-Impb inh = disruptors of Ran-importin-beta complex formation – biochemical, FRET, CFP-Ran, YFP-importin-beta, homogeneous, primary screen. AID 2216. cell-free CFP-Ran/YFP-importin-beta FRET ratio. 300,000 compounds, 1.1% hits. inhibition, % (concentration not given with the values);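 active means more than half of the replicate wells show a fall in the fluorescence ratio signal beyond about 16%, limit read from the data, passing the limit was not always enough; inconclusive means exactly half of the replicate wells pass the set limit; inactive means fewer than half of replicates pass the limit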
Runt-CBFb FRET = blocks binding of human RUNX1 Runt domain to CBFb | AID 1496 | Q01196+Q13951 | Cerulean-Runt/Venus-CBFb FRET ratio 530/480, 1 h | inhibition, % at 20 µM | 220,000 compounds, 0.46% hits;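 active means inhibition over about 50% at 20 µM in the single-dose screen, limit read from the data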
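test system = Cerulean-tagged RUNX1 Runt domain (FRET donor) fusion protein | reagent = Venus-CBFb binding partner, 100 nM | incubation = protein complex preformed 1 h, compound exposure 1 h, room temperature, dark | detection = FRET fluorescence | read-out basis = loss of energy transfer signal | controls = 5 µM unlabeled CBFb as full-inhibition high control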
m-calpain inh = inhibitors of pig calpain II | purified calpain II, fluorogenic peptide substrate, 30 min | inhibition, % at 16 µM | 220,000 compounds, 0.37% hits;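 active means inhibition above about 50%, limit read from the data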
FAS-TE inh conf = confirmation of human fatty acid synthase thioesterase inhibitors; shares compounds with FAS TE block; recombinant FAS-TE, OMFH fluorogenic substrate, fluorescence; inhibition, % at 15 µM; 2,300 compounds, 45% hits; AID 624325;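 active means compounds inhibiting the enzyme by at least 50% at 15 µM in any one of the replicates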
A number is an active result; – = inactive; ? = inconclusive; · = not tested or not shown. Most compounds without a hit are left out; they make up all but 2.1% or so of the library.

SMILES	FAS TE block	Runt-SMMHC FRET	RanGTP-Impb inh	Runt-CBFb FRET	m-calpain inh	FAS-TE inh conf
CCN(Cc1ccccc1)C(=O)c1c[nH]c2ccc(S(=O)(=O)N(C)CCC#N)cc2c1=O	58.8	–	–	–	–	67.0
COc1ccc(CNC(=O)CN2C(=O)COc3ccc(S(=O)(=O)N4CCCCC4)cc32)cc1	–	·	–	·	·	·
CCn1c(=S)sc2c(=O)n(CC(=O)NC(C)CCc3ccccc3)c(C)nc21 (stereo unspecified)	79.1	·	–	·	·	74.4
O=C(CSc1nc2ccccc2c(=O)n1-c1ccc(F)cc1)Nc1ccc(Cl)c(S(=O)(=O)N2CCOCC2)c1	78	–	–	–	–	–
COc1ccc(CCNC(=O)c2ccc3c(=O)n(Cc4ccco4)c(=S)[nH]c3c2)cc1OC	–	–	–	–	–	·
Cc1cc(C)n(-c2cc(N3CCN(S(=O)(=O)c4ccc(Br)cc4)CC3)ccc2[N+](=O)[O-])n1	51	–	–	–	–	–
COC(=O)C1=CN(Cc2ccccc2)C=C(C(=O)OC)C1c1ccc(OC)c(OC)c1	–	·	–	·	·	·
COc1cc2c(cc1OC)C(=O)N1[C@H]3c4cc(C)ccc4OC[C@@H]3[C@H](c3ccccc3)[C@]1(C)C(=O)N2	64	·	·	·	·	–
Cc1cccc2cc(C#N)c(NCCNC(=O)c3ccccc3)nc12	–	·	·	·	·	·
Cc1cc(=O)[nH]c(NN=C2C3CC4CC(C3)CC2C4)n1	–	–	–	–	–	·
CCOC(=O)c1c(NC(=O)CSc2ncnc3ccccc23)sc(C(C)=O)c1C	50.1	–	·	–	–	–
COc1ccc(CNC(=O)Cn2ccc3cc(S(=O)(=O)N4CCCC4)ccc32)cc1OC	–	·	–	·	·	·
CCCNC(=O)c1ccc(N2CCC3(CC2)CC(c2cccc(Br)c2)=NO3)c(NC(=O)c2c(Cl)cccc2Cl)c1	54	·	–	·	·	–
O=C(COC(=O)c1cc([N+](=O)[O-])ccc1NCCO)Nc1ccc2c(c1)OCO2	77.4	–	–	–	–	51.4
O=C(Nc1nc2ccccc2s1)c1ccc([N+](=O)[O-])o1	–	·	–	·	·	·
Cc1cccc(N2CCN(S(=O)(=O)c3ccc4c(c3)CC(C)N4C(=O)C3CC3)CC2)c1C (stereo unspecified)	64.9	·	–	·	·	–
Cc1cc(C)c(C(=O)N(C)C2CCCN(Cc3ccccc3F)C2)o1 (stereo unspecified)	–	·	–	·	·	·
CCC(=O)Nc1ccc(NC(=S)NC(=O)c2cc3ccccc3o2)cc1	–	–	–	–	–	·
CCN(CC)C(=O)C1=C(C)N(Cc2ccc(C(C)(C)C)cc2)C(=O)C(CC(=O)NCCN2CCOCC2)C1 (stereo unspecified)	–	·	·	·	·	·
O=[N+]([O-])c1ccc(S(=O)(=O)NN=Cc2ccc3c(c2)OCO3)cc1	64	·	·	·	·	72
COc1cccc(Oc2ccc(C(F)(F)F)cc2NC(=O)CN2C(=O)NC3(CCCC3)C2=O)c1	–	·	·	·	·	·
COc1cccc(NC(=O)CN2C(=O)CSc3ccc(S(=O)(=O)N4CCC(C)CC4)cc32)c1	65	·	–	·	·	72
CSC(=Nc1ccccc1)N=C(SCc1ccccc1)N(C)C	84	·	·	·	·	90
CCN(CC)C(=O)C1CCCN(c2ccc([N+](=O)[O-])cc2/C=N/NC(=O)c2cccc(Br)c2)C1 (stereo unspecified)	86.3	–	–	–	–	–
O=C(/C=C/c1c(F)cccc1Cl)NCc1ccc2c(c1)OCO2	–	·	–	·	·	·
SMILES	FAS TE block	Runt-SMMHC FRET	RanGTP-Impb inh	Runt-CBFb FRET	m-calpain inh	FAS-TE inh conf
COc1cc2c(cc1OC)C(=O)N1[C@H]3c4cc(Cl)ccc4OC[C@@H]3[C@H](c3ccccc3)[C@]1(C)C(=O)N2	86	·	·	·	·	–
COc1cc(C2C(C#N)=C(N)N(Nc3ccccc3)C3=C2C(=O)CC(C)(C)C3)ccc1OCc1ccccc1 (stereo unspecified)	–	–	–	–	–	·
O=C(Cn1cc(C(=O)C2CC2)c2ccccc21)NCc1ccc2c(c1)OCO2	59	–	–	–	–	55
Cc1cc(C)c(NC(=O)COC(=O)c2cc([N+](=O)[O-])ccc2N2CCOCC2)c(C)c1	65	·	–	·	·	54
Cc1cccc(NC(=O)c2nc[nH]c2C(=O)N[C@@H](CCCCNC(=O)OC(C)(C)C)C(=O)OC(C)(C)C)c1	90	–	?	–	–	55
CC(=O)Oc1ccc(-c2cc3ccccc3oc2=O)cc1	–	·	–	·	·	·
CC(C)(C)OC(=O)C[C@H]1C/C=C\C[C@H](CC(=O)NCCO)C(=O)NC[C@H](c2ccccc2)OC1=O	–	·	·	·	·	·
Cc1nc(Sc2ccccc2)c(C#N)c(C)c1[N+](=O)[O-]	59.4	–	–	–	–	46.2
CCOC1=C2[C@@H](CN(S(=O)(=O)c3ccc(C)cc3)[C@H]2c2ccccc2F)[C@H]2C(=O)N(CC)C(=O)[C@H]2C1	–	·	·	·	·	·
COc1ccc(NS(=O)(=O)c2cccc(C(=O)O)c2)cc1	–	–	–	–	–	·
COc1ccc(C2C3=C(CC(C)(C)CC3=O)N(CC(=O)O)C3=C2C(=O)CC(C)(C)C3)cc1OC	–	·	–	·	·	·
COC(=O)c1sc2ccccc2c1NC(=O)c1ccc(S(=O)(=O)N2CCCC(C)C2)cc1 (stereo unspecified)	51.8	–	–	–	–	–
CC(=O)Nc1ccc(S(=O)(=O)N2CCN(S(=O)(=O)c3ccc(F)c(F)c3F)CC2)cc1	–	·	–	·	·	·
Cc1ccc(S(=O)(=O)Cn2nnnc2C(c2ccccc2)N2CCN(c3ccccc3)CC2)cc1 (stereo unspecified)	57.2	–	–	–	–	–
O=C(OC(c1ccccc1)c1nccc2ccccc12)c1cc([N+](=O)[O-])cc([N+](=O)[O-])c1 (stereo unspecified)	50.1	–	–	–	–	–
Cc1ccc(S(=O)(=O)N2C[C@H]3[C@H]4C(=O)N(c5ccccc5)C(=O)[C@H]4CC(=O)[C@H]3[C@@H]2c2ccc(Cl)cc2)cc1	–	·	·	·	·	·
Cc1ccc2c(c1)[C@H]1[C@H](CO2)[C@H](c2ccccc2)[C@]2(C)C(=O)Nc3cc(Cl)ccc3C(=O)N12	93	·	·	·	·	–
CNC(=S)N(Cc1ccc(OC)cc1)C1CC(=O)N(c2ccc(Cl)cc2)C1=O (stereo unspecified)	62	–	–	–	–	70
O=C(OCC(=O)N1CCc2ccccc2C1)c1cccc([N+](=O)[O-])c1	56	–	–	–	–	67
CC(C)(C)OC(=O)N1CCC(c2c(C(=O)NCC3CCN(C4CCCC4)C3)cnn2-c2cccc(Cl)c2)CC1 (stereo unspecified)	–	·	–	·	·	·
O=C(CSc1nc2ccccc2c(=O)n1-c1ccccc1)N1CCc2ccccc2C1	–	–	–	–	–	·
CCc1cc(=O)oc2cc(OC(C)C(=O)NCc3ccccn3)ccc12 (stereo unspecified)	–	·	–	·	·	·
CC(C)(C)N(Cc1ccccc1)C(=O)COC(=O)c1cccc([N+](=O)[O-])c1	77	–	–	–	–	42
O=C(Cn1c(=O)n(-c2ccccc2)c(=O)c2sccc21)NCc1ccccc1	–	–	–	–	–	·
O=C1C(=Cc2cn(-c3ccccc3)nc2-c2ccc(OCc3ccccc3)cc2)SC(=S)N1CCS(=O)(=O)O	71	·	·	·	·	–
Cc1ccc(C)c(NC(=O)C2CCN(S(=O)(=O)c3ccc4c(c3)NC(=O)CO4)CC2)c1	–	·	–	·	·	·
O=C(COC(=O)/C=C/c1ccco1)Nc1cccc([N+](=O)[O-])c1	–	–	–	–	–	·
COCCNC(=O)c1cc2cc3ccc(OC)cc3nc2o1	–	·	–	·	·	·
